This is one part of a sample in which hits are shown more often than they occur.
T cruzi HTS – inhibitors of intracellular Trypanosoma cruzi, primary screen, cell-based, plate reader, single point, set 2 | intracellular Trypanosoma cruzi in host cells | activity score (inhibition), % at 5.01 µM | 22,000 compounds, 4.9% hits | AID 651903, 2012; in the data active means activity score above about 55%;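 further: parasites and compound incubated about four days before reading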
INS-1E rescue – protection of INS-1E cells from cytokine death, primary screen, ATP luminescence, single point; AID 488910, 2010; INS-1E cytokine-induced death, 48 h; normalised: neutral wells 0, positive control 100; 20,000 compounds, 0.1% hits; protection from cytokine-induced ATP loss, % at 10 µM;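 active means mean replicate protection from cytokine-induced ATP loss at least 50% and at least 75% of replicates each reaching 50%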
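Material: INS-1E rat cells; Quantity: 8000 cells/well; Buffer or medium: phenol-red-free RPMI with 5% fetal bovine serum; Probe or stimulus: cytokine cocktail of IFN-γ, TNF-α and IL-1β; Compound dosing: single test concentration per compound, delivered by pin transfer; Incubation: 48 h co-treatment, 10 min post-lysis read; Signal: CellTiter-Glo luminescence.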
A1 apoptosis 2 – A1 inhibitors via caspase activation, primary screen, cell-based, luminescence, HTS, two replicates; caspase activation, % (no concentration beside the values); 24,000 tested, under 10 active; MEF A1-2A-BIM cells, caspase-Glo luminescence, 3 h; percent of clofoctol response, DMSO zero; in the data active means caspase activation above about 5.9%
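Evaluation: Caspase-3/7 activity from luminescence increase | Assay system: A1-2A-BIM mouse embryonic fibroblasts | Quantity: 2500 MEF cells/well | Medium: RPMI-1640 plus 10% FBS | Detection: Caspase-Glo 3/7 luminescence, 1 h at room temperature | Dosing: 50 nL compound per well, pinned | Timing: Cells settled overnight, compound exposure 3 h at 37 °C, 5% CO2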
Each line names hits and unclear results; the compound was inactive in the other large screens.

O=C(N/N=C/c1ccc(O)c2ccccc12)c1ccccc1O	none
C[C@@H]1CCCCO[C@H](CN(C)C(=O)Nc2ccc(C(F)(F)F)cc2)[C@H](C)CN([C@H](C)CO)C(=O)c2cc(NC(=O)c3ccccc3)ccc2O1	none (no result: T cruzi HTS, INS-1E rescue)
C[C@@H]1CN([C@H](C)CO)C(=O)Cc2cc(NC(=O)Cc3cn(C)c4ccccc34)ccc2O[C@@H]1CN(C)Cc1ccccc1	none (no result: A1 apoptosis 2)
C[C@@H]1CN([C@H](C)CO)C(=O)c2cccc(NC(=O)c3ccncc3)c2O[C@@H]1CN(C)Cc1ccc(-c2ccccc2)cc1	T cruzi HTS 66.7
COc1ccc(S(=O)(=O)N(C)C[C@H]2Oc3ccc(NS(=O)(=O)c4ccc(Cl)cc4)cc3CC(=O)N([C@H](C)CO)C[C@H]2C)cc1	T cruzi HTS 67 (no result: A1 apoptosis 2)
COc1ccc(NC(=O)Nc2ccc3c(c2)CC(=O)N([C@H](C)CO)C[C@H](C)[C@H](CN(C)Cc2ccc(Oc4ccccc4)cc2)O3)cc1	none
COc1cccc(S(=O)(=O)N(C)C[C@@H]2Oc3ncc(C#Cc4ccc(F)cc4)cc3C(=O)N([C@H](C)CO)C[C@@H]2C)c1	T cruzi HTS 73 (no result: INS-1E rescue)
C[C@H]1CN([C@@H](C)CO)C(=O)Cc2cc(NS(=O)(=O)c3ccc(F)cc3)ccc2O[C@@H]1CN(C)Cc1ccc(Cl)c(Cl)c1	T cruzi HTS inconclusive (no result: A1 apoptosis 2)
C[C@H](CO)N1C[C@H](C)[C@H](CN(C)C(=O)Nc2ccc3c(c2)OCO3)OCCCC[C@H](C)Oc2ccc(NC(=O)Nc3ccc(C(F)(F)F)cc3)cc2C1=O	none (no result: T cruzi HTS, INS-1E rescue)
COc1cccc(/C=C2\SC(=S)N(CCCC(=O)O)C2=O)c1	none (no result: T cruzi HTS, INS-1E rescue)
C[C@@H]1CN([C@H](C)CO)C(=O)Cc2cc(NC(=O)Nc3ccc(C(F)(F)F)cc3)ccc2O[C@@H]1CN(C)Cc1ccccc1	T cruzi HTS 69 (no result: A1 apoptosis 2)
CCCC(O)C#Cc1cnc2c(c1)C(=O)N([C@H](C)CO)C[C@H](C)[C@H](CN(C)S(=O)(=O)c1cccc(OC)c1)O2 (some centres not stated)	none (no result: INS-1E rescue, A1 apoptosis 2)
C[C@H]1CN([C@@H](C)CO)C(=O)c2cc(NC(=O)Nc3cccc4ccccc34)ccc2O[C@@H]1CN(C)Cc1ccc2c(c1)OCO2	none
C[C@H]1CN([C@@H](C)CO)C(=O)Cc2cc(NS(=O)(=O)c3ccc(Cl)cc3)ccc2O[C@H]1CN(C)Cc1ccc(Cl)c(Cl)c1	none
C[C@@H]1CN([C@H](C)CO)C(=O)Cc2cc(NC(=O)CCCCCC(=O)Nc3ccccc3N)ccc2O[C@@H]1CN(C)Cc1ccc(-c2ccccc2)cc1	none (no result: A1 apoptosis 2)
COc1ccc(NC(=O)Nc2cccc3c2O[C@@H](CN(C)S(=O)(=O)c2ccc(OC)cc2)[C@H](C)CN([C@H](C)CO)C3=O)cc1	none
C[C@H]1CN([C@@H](C)CO)C(=O)Cc2cc(NC(=O)CCCCCC(=O)Nc3ccccc3N)ccc2O[C@H]1CN(C)Cc1ccccc1	none (no result: T cruzi HTS, INS-1E rescue)
COc1cc(/C=N/NC(=O)CCCCCCC(=O)Nc2ccccc2O)c([N+](=O)[O-])cc1OC	none
COC(=O)CCCCCCC(=O)N/N=C/c1ccc(-n2ccnc2)cc1	none
C[C@@H]1CN([C@@H](C)CO)C(=O)c2cc(NC(=O)Cc3ccccc3)ccc2O[C@@H]1CN(C)Cc1ccc(C(F)(F)F)cc1	none (no result: INS-1E rescue)
C[C@H]1CN([C@@H](C)CO)C(=O)Cc2cc(NS(=O)(=O)c3ccc(F)cc3)ccc2O[C@@H]1CN(C)Cc1ccc(-c2ccccc2)cc1	T cruzi HTS 70.6
C[C@@H]1CN([C@@H](C)CO)C(=O)c2cc(N(C)C)ccc2O[C@@H]1CN(C)Cc1ccc(Cl)c(Cl)c1	T cruzi HTS 64 (no result: A1 apoptosis 2)
COc1ccc(S(=O)(=O)Nc2ccc3c(c2)CC(=O)N([C@H](C)CO)C[C@@H](C)[C@H](CN(C)CC2CCCCC2)O3)cc1	T cruzi HTS 59
O=C(CCCCC(=O)N/N=C/c1ccc(Br)o1)NO	none (no result: T cruzi HTS, INS-1E rescue)
Cc1ccc(O)c(/C=N/NC(=O)c2cccc(C(=O)NO)c2)c1	none
COc1ccc(S(=O)(=O)Nc2ccc3c(c2)CC(=O)N([C@H](C)CO)C[C@H](C)[C@H](CN(C)CC2CCCCC2)O3)cc1	none (no result: A1 apoptosis 2)
CC(C)NC(=O)Nc1ccc2c(c1)C(=O)N([C@H](C)CO)C[C@@H](C)[C@H](CN(C)C(=O)Nc1ccc(C(F)(F)F)cc1)OCCCC[C@H](C)O2	none (no result: T cruzi HTS, INS-1E rescue)
COc1ccc(NC(=O)Nc2ccc3c(c2)C(=O)N([C@H](C)CO)C[C@H](C)[C@H](CN(C)Cc2ccc(C(F)(F)F)cc2)OCCCC[C@@H](C)O3)cc1	T cruzi HTS 71 (no result: A1 apoptosis 2)
O=C(N/N=C/c1ccc(-c2ccccc2)cc1)c1ccccn1	none (no result: A1 apoptosis 2)
NC(=O)COc1ccccc1/C=N/NC(=O)c1cccc(C(=O)NO)c1	none
COC(=O)CCCCCCC(=O)N/N=C/c1ccco1	none
COc1ccc(S(=O)(=O)N(C)C[C@@H]2Oc3ccc(NS(=O)(=O)c4ccc(Cl)cc4)cc3CC(=O)N([C@@H](C)CO)C[C@@H]2C)cc1	none
C[C@H]1CN([C@@H](C)CO)C(=O)c2cccc(NC(=O)c3nc4ccccc4s3)c2O[C@@H]1CN(C)Cc1ccc(Cl)c(Cl)c1	T cruzi HTS 65
Cc1ccc(S(=O)(=O)Nc2ccc3c(c2)CC(=O)N([C@H](C)CO)C[C@H](C)[C@H](CN(C)Cc2ccc4c(c2)OCO4)O3)cc1	none
COC(=O)CCCCCCC(=O)N/N=C/C1(NC(=O)OC(C)(C)C)CCCC1	none (no result: A1 apoptosis 2)
C[C@@H]1CN([C@H](C)CO)C(=O)c2cc(NS(=O)(=O)c3ccc(F)cc3)ccc2O[C@@H]1CN(C)Cc1ccc(C(=O)Nc2ccccc2N)cc1	none (no result: A1 apoptosis 2)
C[C@@H]1CN([C@H](C)CO)C(=O)c2cc(NC(=O)Nc3ccc(C(F)(F)F)cc3)ccc2O[C@H]1CN(C)Cc1ccc(-c2ccccc2)cc1	T cruzi HTS 86
C[C@@H]1CCCCO[C@H](CN(C)CC2CCCCC2)[C@@H](C)CN([C@H](C)CO)C(=O)c2cc(NC(=O)Nc3cccc4ccccc34)ccc2O1	T cruzi HTS 63.5 (no result: A1 apoptosis 2)
C[C@@H]1CN([C@H](C)CO)C(=O)Cc2cc(NC(=O)Nc3ccc(C(F)(F)F)cc3)ccc2O[C@@H]1CN(C)CC1CCCCC1	T cruzi HTS 61.5 (no result: A1 apoptosis 2)
C[C@H](CO)N1C[C@H](C)[C@@H](CN(C)Cc2ccc(Oc3ccccc3)cc2)Oc2ccc(N(C)C)cc2C1=O	T cruzi HTS 71
C[C@H](CO)N1C[C@H](C)[C@H](CN(C)Cc2ccc(C(F)(F)F)cc2)Oc2ccc(NC(=O)Cc3ccccc3)cc2C1=O	T cruzi HTS 64 (no result: INS-1E rescue, A1 apoptosis 2)
COc1ccc(Br)c(/C=N/NC(=O)c2cccc(C(=O)NO)c2)c1	none
COC(=O)CCCCCCC(=O)N/N=C/c1ccc2c(c1)Cc1ccccc1-2	none
C[C@@H]1CN([C@@H](C)CO)C(=O)c2cccc(NC(=O)Nc3ccc4c(c3)OCO4)c2O[C@H]1CN(C)Cc1ccc(C(=O)Nc2ccccc2N)cc1	T cruzi HTS 68
